Measured values of several laboratories.
≈ marks a conversion by molar mass, not a printed value.

For CC(C)CN(c1ccc(F)cc1)c1c(-c2ccccn2)nc2ccccn12, the EC50 was 0.794 µM (Leishmania infantum; parasite growth; 5 days, intracellular, amastigote).
For O=C(N[C@@H](Cc1ccccc1)C(=O)c1ncc(-c2ccccc2)s1)[C@H](Cc1ccccc1)NC(=O)N1CCOCC1, the IC50 was 32.5 µM (Leishmania infantum; parasite growth; intracellular, amastigote).
With c1ccc(-c2nc3n(c2-c2ccncc2)CCC3)nc1 the EC50 was over 63.1 µM (Leishmania infantum; parasite growth; 5 days, intracellular, amastigote).
CCOC(=O)C1=C(C)N2NC(C)(c3ccccc3O)N(C(Cc3c[nH]c4ccccc34)C(=O)O)C2=NC1c1ccc(Cl)cc1 (stereo not drawn) has an inhibition zone of 17 mm (Streptococcus pyogenes; microbial growth; ATCC19615; 10 µg/mL, 24 h).
With O=C(N[C@H](CCc1ccccc1)C(=O)c1cc(Cc2ccccc2)on1)[C@H](Cc1ccccc1)NC(=O)N1CCOCC1 the IC50 was over 64 µM (Leishmania infantum; parasite growth; intracellular, amastigote).
O=C(O)CN1C(=O)/C(=C/c2ccc(-c3ccc(N(c4ccccc4)c4ccccc4)cc3)c3ccccc23)SC1=S has an MIC of 1000 µg/mL (≈ 1750 µM) (Streptococcus pyogenes; microbial growth, broth dilution; ATCC19615).
For C[Si](C)(C)c1cc(C(=O)[C@H](Cc2ccccc2)NC(=O)[C@H](Cc2ccccc2)NC(=O)N2CCOCC2)no1 (mixture of isomers), the IC50 was over 64 µM (Leishmania infantum; parasite growth; intracellular, amastigote).
CCCCCCCCCCCCCCCCC#CC(=O)O has an IC50 of 11.7 µM (Leishmania infantum; parasite growth; mouse Splenocyte; 72 h, intracellular, amastigote).
O=C(O)CN1C(=O)/C(=C/c2c3ccccc3c(-c3ccc(N(c4ccccc4)c4ccccc4)cc3)c3ccccc23)SC1=S gave an MIC of over 1000 µg/mL (Streptococcus pyogenes; microbial growth, broth dilution; ATCC19615).
COc1cc(OC)c(OC)cc1C=C1Oc2ccccc2C1=O has an inhibition of 30% (Streptococcus mutans; microbial growth; UA159; 50 µM).
O=C1NC(=S)N/C1=C\c1ccc(-c2ccc(N(c3ccccc3)c3ccccc3)cc2)c2ccccc12 has an MBC of over 1000 µg/mL (Streptococcus pyogenes; microbial killing, broth dilution; ATCC19615).
The inhibition zone of CC(=O)C1=C(C)N2NC(c3ccccc3O)N(C(Cc3c[nH]c4ccccc34)C(=O)O)C2=NC1c1ccc(Cl)cc1 (stereo not drawn) is reported as 18 mm (Streptococcus pyogenes; microbial growth; ATCC19615; 10 µg/mL, 24 h).
The EC50 of c1ccc(-c2c(-c3ccccn3)nc3n2CCC3)cc1 is reported as 2 µM (Leishmania infantum; parasite growth; 5 days, intracellular, amastigote).
With CCOC(=O)C1=C(C)N2NC(c3ccccc3O)N(C(Cc3c[nH]c4ccccc34)C(=O)O)C2=NC1c1ccc(Cl)cc1 (stereo not drawn) the inhibition zone was 18 mm (Streptococcus pyogenes; microbial growth; ATCC19615; 10 µg/mL, 24 h).
The IC50 of O=C(N[C@@H](Cc1ccccc1)C(=O)c1cc(-c2ccccc2)on1)[C@H](Cc1ccccc1)NC(=O)N1CCOCC1 (single isomer, unassigned) is reported as over 64 µM (Leishmania infantum; parasite growth; intracellular, amastigote).
With O=C(O)CN1C(=O)/C(=C/c2c3ccccc3c(-c3ccc(N(c4ccccc4)c4ccccc4)cc3)c3ccccc23)NC1=S the MIC was over 1000 µg/mL (Streptococcus mutans; microbial growth, broth dilution; ATCC25175).
With CCCCCCC/C=C/C(=O)N1C(=O)/C(=C(/C)O)C(=O)C1Cc1ccc(OC(C)(C)C)cc1 (stereo not drawn) the MIC was over 200 µg/mL (Stenotrophomonas maltophilia; microbial growth; ATCC13637).
O=C1NC(=S)N/C1=C\c1c2ccccc2c(-c2ccc(N(c3ccccc3)c3ccccc3)cc2)c2ccccc12 has an MBC of over 1000 µg/mL (Streptococcus pyogenes; microbial killing, broth dilution; ATCC19615).
The inhibition zone of CC(=O)C1=C(C)N2NC(C)(c3ccccc3O)N(C(C)C(=O)O)C2=NC1c1ccc(Cl)cc1 (stereo not drawn) is reported as 18 mm (Streptococcus pyogenes; microbial growth; ATCC19615; 15 µg/mL, 24 h).
For CS(=O)(=O)c1ccc(-c2c(-c3ccccn3)nc3n2CCC3)cc1, the IC50 was over 64 µM (Leishmania infantum; parasite growth; intracellular, amastigote).
With C/C(O)=C1\C(=O)C(CC(C)C)N(C(=O)CCCCCc2ccccc2)C1=O (stereo not drawn) the MIC was over 200 µg/mL (Stenotrophomonas maltophilia; microbial growth; ATCC13637).
CC(C(=O)O)N1C2=NC(c3ccc(Cl)cc3)C3=C(OC(C)(C)OC3=O)N2NC1(C)c1ccccc1O (stereo not drawn) gave an inhibition zone of 22 mm (Streptococcus pyogenes; microbial growth; ATCC19615; 15 µg/mL, 24 h).
For CCCCCCC/C=C/C(=O)N1C(=O)/C(=C(/C)O)C(=O)C1Cc1ccc(O)cc1 (stereo not drawn), the MIC was 100 µg/mL (≈ 250 µM) (Stenotrophomonas maltophilia; microbial growth; ATCC13637).
For O=C1C(=Cc2ccc(O)c(O)c2)Oc2ccccc21, the inhibition was 40% (Streptococcus mutans; microbial growth; UA159; 50 µM).
O=C(O)CN1C(=O)/C(=C/c2ccc(-c3ccc(N(c4ccccc4)c4ccccc4)cc3)c3ccccc23)NC1=S has an MBC of over 1000 µg/mL (Streptococcus pyogenes; microbial killing, broth dilution; ATCC19615).
CC(C(=O)O)N1c2nc(-c3ccc(Cl)cc3)c(C#N)c(=O)n2NC1(C)c1ccccc1O (stereo not drawn) has an inhibition zone of 16 mm (Streptococcus pyogenes; microbial growth; ATCC19615; 10 µg/mL, 24 h).
The IC50 of Fc1ccc(Nc2c(-c3ccccn3)nc3ccccn23)cc1 is reported as 8.11 µM (Leishmania infantum; parasite growth; intracellular, amastigote).
For CC1(c2ccccc2O)Nn2c(nc(-c3ccc(Cl)cc3)c(C#N)c2=O)N1C(Cc1c[nH]c2ccccc12)C(=O)O (stereo not drawn), the inhibition zone was 32 mm (Streptococcus pyogenes; microbial growth; ATCC19615; 15 µg/mL, 24 h).
For O=C(N[C@@H](Cc1ccccc1)C(=O)c1ncc(-c2ccccc2)o1)[C@H](Cc1ccccc1)NC(=O)N1CCOCC1, the IC50 was over 64 µM (Leishmania infantum; parasite growth; intracellular, amastigote).
The EC50 of Clc1cccc(-c2c(-c3ccccn3)nc3n2CCC3)c1 is reported as 0.794 µM (Leishmania infantum; parasite growth; 5 days, intracellular, amastigote).
The MBC of O=C1NC(=S)S/C1=C\c1c2ccccc2c(-c2ccc(N(c3ccccc3)c3ccccc3)cc2)c2ccccc12 is reported as over 1000 µg/mL (Streptococcus mutans; microbial killing, broth dilution; ATCC25175).
O=C(N[C@@H](Cc1ccccc1)C(=O)c1nc2ccccc2o1)[C@H](Cc1ccccc1)NC(=O)N1CCOCC1 gave an IC50 of over 64 µM (Leishmania infantum; parasite growth; intracellular, amastigote).
For Fc1ccc(Nc2c(Cn3cccn3)nc3ccccn23)cc1, the IC50 was over 64 µM (Leishmania infantum; parasite growth; intracellular, amastigote).
With O=C(O)CN1C(=O)/C(=C/c2ccc(-c3ccc(N(c4ccccc4)c4ccccc4)cc3)cc2)SC1=S the MBC was over 1000 µg/mL (Streptococcus mutans; microbial killing, broth dilution; ATCC25175).
CN(c1ccc(F)cc1)c1c(-c2ccccn2)nc2ccccn12 has an EC50 of 1 µM (Leishmania infantum; parasite growth; 5 days, intracellular, amastigote).
CCCCCCC/C=C/C(=O)N1C(=O)/C(=C(\O)c2ccccc2)C(=O)C1CC(C)C (stereo not drawn) has an MIC of over 200 µg/mL (Stenotrophomonas maltophilia; microbial growth; ATCC13637).
